EC50, CC50 and selectivity ratio data for 30 compounds are collected here from ChEMBL document CHEMBL4024801, “Synthesis and Structure-Activity Relationship (SAR) Studies of Novel Pyrazolopyridine Derivatives as Inhibitors of Enterovirus Replication” (J Med Chem, 2018).

One data set has as its system Coxsackievirus B3. The experiment in a line: Antiviral activity against Coxsackievirus B3 infected in human HeLa-RW cells assessed as protection against virus-induced cytopathic effect after 3 to 4 days by crystal violet staining-based spectrophotometric method. Format: functional, cell-based. As to conditions: Enterovirus B. An outline of the steps:
(§1)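 HeLa-RW cells grown in DMEM with penicillin, streptomycin, glutamine and 10% FBS. They were infected at a low MOI pre-set to give full CPE in 3-4 days. Compound in DMSO was added as serial 2-fold dilutions (7 points), each in triplicate. When control CPE was maximal, cells were fixed with 4% formaldehyde, stained with 0.25% crystal violet and read at OD590. EC50 came from a four-parameter or sigmoidal fit.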

Another data set has as its system Poliovirus 1. As to the kind of experiment: Antiviral activity against Poliovirus 1 infected in human HeLa-RW cells assessed as protection against virus-induced cytopathic effect after 3 to 4 days by crystal violet staining-based spectrophotometric method. Format: functional, cell-based. As to conditions: Enterovirus C. A digest of the protocol:
as §1

The subject of another data set is Enterovirus A71. As to the kind of experiment: Antiviral activity against Enterovirus A71 infected in monkey LLC-MK2 cells assessed as protection against virus-induced cytopathic effect after 3 to 4 days by crystal violet staining-based spectrophotometric method. Conditions: Enterovirus A. The class given is functional, cell-based. A digest of the protocol:
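EV-A71 was tested in LLC-MK2 cells grown in DMEM with 10% FBS, penicillin, streptomycin and glutamine, at a low MOI preset to give full CPE in 3–4 days. Compound was dissolved in DMSO and diluted 2-fold, in triplicate. Cells were fixed with formaldehyde when control CPE was maximal, then stained with crystal violet and read at OD590. EC50 came from a 7-point four-parameter or sigmoidal fit.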

The next data set relates to Poliovirus 3. The experiment in a line: Antiviral activity against Poliovirus 3 infected in human HeLa-RW cells assessed as protection against virus-induced cytopathic effect after 3 to 4 days by crystal violet staining-based spectrophotometric method. Format: functional, cell-based. Conditions: Enterovirus C. An outline of the steps:
as §1

The next data set has as its system LLC-MK2. The experiment in a line: Cytotoxicity against monkey LLC-MK2 cells after 3 to 4 days by crystal violet staining-based spectrophotometric method. Format: cell-based, Macaca mulatta. As to conditions: rhesus monkey. A digest of the protocol:
(§2)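 Uninfected cells (HeLa-RW or LLC-MK2, in DMEM with penicillin, streptomycin, glutamine and 10% FBS) were exposed to serial 2-fold compound dilutions for the same period as the CPE assay. They were then fixed with formaldehyde, stained with crystal violet and read by OD590 spectrophotometry to derive CC50. Values are means ± s.d. of 3 experiments, or the average of triplicates in one.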

The nature of data set [1]: Selectivity index, ratio of CC50 for human HeLa-RW cells to EC50 for Coxsackievirus B3. Format: toxicity. As to conditions: read-out: Ratio CC50/EC50. A digest of the protocol: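 HeLa-RW cells in DMEM with 10% FBS were used for both arms. For EC50, cells were infected with CVB3-H3 at a low MOI giving full CPE in 3–4 days and exposed to 2-fold compound dilutions, in triplicate, with a 7-point fit. For CC50, uninfected cells got 2-fold dilutions for the same period. Both arms were fixed, crystal violet-stained and read at OD590.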

Data set [2] in a line: Cytotoxicity against human HeLa-RW cells after 3 to 4 days by crystal violet staining-based spectrophotometric method. Format: cell-based. Conditions: hela-rw. A digest of the protocol:
as §2

The nature of data set [3]: Selectivity index, ratio of CC50 for monkey LLC-MK2 cells to EC50 for Enterovirus A71. The class given is toxicity. Conditions: read-out: Ratio CC50/EC50. An outline of the steps:
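LLC-MK2 cells in DMEM with 10% FBS were used for both arms. For EC50, cells were infected with EV-A71 at a low MOI giving full CPE in 3–4 days and exposed to 2-fold compound dilutions, in triplicate. For CC50, uninfected cells got 2-fold dilutions for the same period. Both arms were formaldehyde-fixed, crystal violet-stained and read at OD590.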

`CC(C)n1ncc2c(C(=O)Nc3ccc(S(N)(=O)=O)cc3)cc(-c3cccs3)nc21`: the 50% effective concentration (EC50) with Coxsackievirus B3, in the data set with Poliovirus 1, in the data set with Enterovirus A71 and with Poliovirus 3 was more than 10 µM each time.

On to `CC(C)n1ncc2c(C(=O)Nc3cccc(S(N)(=O)=O)c3)cc(C3CC3)nc21`, for which the EC50 in the data set with Coxsackievirus B3, in the data set with Poliovirus 1, in the data set with Enterovirus A71 and in the data set with Poliovirus 3 was more than 10 µM each time.

For the compound `CC(C)n1ncc2c(C(=O)Nc3ccccn3)cc(C3CC3)nc21`, the EC50 in the data set on Coxsackievirus B3 was 4.7 µM; with Poliovirus 1 it was more than 25 µM; in the data set on Enterovirus A71, 4.7 µM; in the data set with Poliovirus 3, more than 25 µM. Moreover, the cytotoxic concentration (CC50) (in the data set on LLC-MK2; in data set [2]) was 25 µM in each case. Moreover, the selectivity ratio in data set [1] and in data set [3] was 5.3 each time.

Regarding `CC(C)n1ncc2c(C(=O)Nc3ccc(F)cc3F)cc(-c3cccs3)nc21`, the EC50 in the data set with Coxsackievirus B3 is 1.4 µM; in the data set with Poliovirus 1, more than 25 µM; in the data set on Enterovirus A71, 1.6 µM; in the data set with Poliovirus 3, more than 25 µM. Also, the CC50 (in the data set on LLC-MK2; in data set [2]) was more than 200 µM each time. Further, the selectivity ratio is more than 143 in data set [1] and more than 125 in data set [3].

Regarding `CC(C)n1ncc2c(C(=O)Nc3cccnc3)cc(-c3ccsc3)nc21`, the EC50 in the data set on Coxsackievirus B3 was 0.6 µM; with Poliovirus 1, more than 10 µM; with Enterovirus A71, 2.4 µM; in the data set with Poliovirus 3 it was more than 10 µM. Besides, the CC50 in the data set on LLC-MK2 was 37 µM; in data set [2], 18 µM. The values for the selectivity ratio in data set [1] and in data set [3] were 30 and 15.4, respectively.

Turning to `CC(C)n1ncc2c(NC(=O)c3ccc(F)cc3)cc(-c3cccs3)nc21`, the EC50 was 4.7 µM in the data set on Coxsackievirus B3, more than 10 µM with Poliovirus 1, 4 µM in the data set with Enterovirus A71 and more than 10 µM in the data set on Poliovirus 3. Further, the CC50 with LLC-MK2 amounted to 50 µM; in data set [2], 12 µM. Moreover, the results for the selectivity ratio in data set [1] and in data set [3] were 2.6 and 12.5, respectively.

As to `CC(C)n1nnc2c(C(=O)Nc3ccc(F)cc3)cc(-c3cccs3)nc21`, the EC50 in the data set on Coxsackievirus B3, in the data set on Poliovirus 1, with Enterovirus A71 and in the data set on Poliovirus 3 was more than 10 µM each time.

On to `CC(C)n1ncc2c(C(=N)Nc3cccnc3)cc(-c3cccs3)nc21`, for which the EC50 in the data set with Coxsackievirus B3, with Poliovirus 1, in the data set with Enterovirus A71 and in the data set on Poliovirus 3 was more than 10 µM in each case.

`CC(C)n1ncc2c(C(=N)Nc3ccc(F)cc3)cc(-c3cccs3)nc21`: the EC50 with Coxsackievirus B3, in the data set on Poliovirus 1, in the data set with Enterovirus A71 and with Poliovirus 3 was more than 10 µM in each case.

With `CC(C)n1ncc2c(C(=O)Nc3ccccc3F)cc(-c3ccccn3)nc21`, the EC50 with Coxsackievirus B3 is 6.9 µM; in the data set with Poliovirus 1, more than 25 µM; with Enterovirus A71, more than 10 µM; with Poliovirus 3, more than 25 µM. In addition, the results for the CC50 (in the data set with LLC-MK2; in data set [2]) were 100 µM and more than 200 µM, respectively. In addition, the selectivity ratio in data set [1] is more than 29.

Turning to `CC(C)n1ncc2c(C(=O)Nc3ccc(F)c(F)c3)cc(-c3cccs3)nc21`, the EC50 in the data set with Coxsackievirus B3 is 1.3 µM; in the data set on Poliovirus 1 it was more than 10 µM; in the data set with Enterovirus A71, more than 25 µM; with Poliovirus 3 it was more than 10 µM. Moreover, the CC50 (in the data set on LLC-MK2; in data set [2]) was more than 200 µM each time. For the same compound, the selectivity ratio in data set [1] was more than 154.

For the compound `CC(C)n1ncc2c(C(=O)Nc3ccc(F)cc3)nc(-c3cccs3)nc21`, the EC50 in the data set on Coxsackievirus B3, in the data set with Poliovirus 1, in the data set with Enterovirus A71 and in the data set on Poliovirus 3 was more than 10 µM each time.

As to `CC(C)n1ncc2c(C(=O)Nc3ccncc3)cc(-c3ccsc3)nc21`, the EC50 in the data set on Coxsackievirus B3, in the data set on Poliovirus 1, with Enterovirus A71 and with Poliovirus 3 was more than 10 µM each time.

As to `CC(C)n1ncc2c(C(=O)Nc3ccccc3F)cc(-c3cnco3)nc21`, the concentration for a half-maximal effect (EC50) in the data set with Coxsackievirus B3, in the data set on Poliovirus 1, with Enterovirus A71 and with Poliovirus 3 was more than 10 µM in each case.

As to `CC(C)n1ncc2c(NS(=O)(=O)c3ccc(F)cc3)cc(-c3cccs3)nc21`, the 50% effective concentration (EC50) with Coxsackievirus B3, in the data set with Poliovirus 1, in the data set with Enterovirus A71 and in the data set on Poliovirus 3 was more than 10 µM each time.

Turning to `CC(C)n1ncc2c(C(=S)Nc3ccc(F)cc3)cc(-c3cccs3)nc21`, the EC50 in the data set with Coxsackievirus B3, in the data set with Poliovirus 1, with Enterovirus A71 and in the data set on Poliovirus 3 was more than 10 µM throughout.

On to `CC(C)n1ncc2c(C(=O)Nc3ccccc3F)cc(-c3nccs3)nc21`, for which the half-maximal effective concentration (EC50) in the data set on Coxsackievirus B3, in the data set with Poliovirus 1, in the data set on Enterovirus A71 and in the data set with Poliovirus 3 was more than 10 µM each time.

`CC(C)n1ncc2c(NC(=O)c3cc(-c4cccs4)nc4c3cnn4C(C)C)cc(-c3cccs3)nc21`: the EC50 with Coxsackievirus B3, with Poliovirus 1, in the data set on Enterovirus A71 and in the data set on Poliovirus 3 was more than 10 µM throughout.

`CC(C)n1ncc2c(C(=O)Nc3ccc(C(F)(F)F)cc3)cc(-c3cccs3)nc21`: the EC50 in the data set on Coxsackievirus B3, in the data set on Poliovirus 1, with Enterovirus A71 and in the data set on Poliovirus 3 was more than 25 µM each time.

Regarding `CC(C)n1ncc2c(C(=O)Nc3ccc(F)cc3Br)cc(-c3cccs3)nc21`, the EC50 in the data set with Coxsackievirus B3, in the data set with Poliovirus 1, with Enterovirus A71 and in the data set with Poliovirus 3 was more than 10 µM throughout.

For `CC(C)n1ccc2c(C(=O)Nc3ccc(F)cc3)cc(-c3cccs3)nc21`, the EC50 in the data set with Coxsackievirus B3 is 3.1 µM; in the data set on Poliovirus 1, more than 25 µM; in the data set on Enterovirus A71, more than 25 µM; in the data set on Poliovirus 3, more than 25 µM. The CC50 (in the data set on LLC-MK2; in data set [2]) was more than 200 µM throughout. Moreover, in data set [1], the selectivity ratio was more than 64.5.

For `CC(C)n1ncc2c(C(=O)Nc3cc(F)cc(F)c3)cc(-c3cccs3)nc21`, the EC50 in the data set on Coxsackievirus B3, with Poliovirus 1, in the data set with Enterovirus A71 and in the data set with Poliovirus 3 was more than 10 µM in each case.

Take `CC(C)n1ncc2c(C(=O)N(C)c3ccccn3)cc(-c3cccs3)nc21`: the EC50 with Coxsackievirus B3 was more than 25 µM; in the data set with Poliovirus 1 it was more than 10 µM; with Enterovirus A71 it was more than 10 µM; in the data set with Poliovirus 3 it was more than 10 µM.

For the compound `CC(C)n1ncc2c(S(=O)(=O)Nc3ccc(F)cc3)cc(-c3cccs3)nc21`, the concentration for a half-maximal effect (EC50) in the data set on Coxsackievirus B3, with Poliovirus 1, in the data set on Enterovirus A71 and in the data set on Poliovirus 3 was more than 10 µM throughout.

Turning to `CC(C)n1ncc2c(C(=O)Nc3ccccc3F)cc(-c3ccncc3)nc21`, the EC50 in the data set on Coxsackievirus B3 was 5.1 µM; in the data set with Poliovirus 1, more than 25 µM; in the data set with Enterovirus A71, more than 10 µM; in the data set on Poliovirus 3, more than 25 µM. Besides, the half-maximal cytotoxic concentration (CC50) in the data set on LLC-MK2 came out at 45 µM; in data set [2], 37.5 µM. Also, the selectivity ratio in data set [1] is 7.4.

Consider `CC(C)n1ncc2c(C(=O)Nc3ccccc3F)cc(-c3cccnc3)nc21`, for which the EC50 in the data set with Coxsackievirus B3 is 7 µM; in the data set with Poliovirus 1 it was more than 25 µM; in the data set with Enterovirus A71 it was more than 10 µM; in the data set on Poliovirus 3 it was more than 25 µM. Also, the half-maximal cytotoxic concentration (CC50) in the data set with LLC-MK2 was 50 µM; in data set [2], 37.5 µM. The selectivity ratio in data set [1] came to 5.4.

Turning to `CC(C)n1ncc2c(C(=O)Nc3ccccc3C(F)(F)F)cc(-c3cccs3)nc21`, the EC50 with Coxsackievirus B3, with Poliovirus 1, with Enterovirus A71 and in the data set with Poliovirus 3 was more than 10 µM each time.

Regarding `CC(C)n1ccc2c(C(=O)Nc3ccncc3)cc(-c3cccs3)nc21`, the EC50 in the data set with Coxsackievirus B3, in the data set with Poliovirus 1, in the data set on Enterovirus A71 and in the data set with Poliovirus 3 was more than 10 µM each time.

With `CC(C)n1ncc2c(-c3nc4ccc(F)cc4o3)cc(-c3cccs3)nc21`, the EC50 in the data set with Coxsackievirus B3, in the data set on Poliovirus 1, with Enterovirus A71 and in the data set with Poliovirus 3 was more than 10 µM in each case.

For `CC(C)n1cnc2c(C(=O)Nc3ccc(F)cc3)cc(-c3cccs3)nc21`, the concentration for a half-maximal effect (EC50) with Coxsackievirus B3, in the data set with Poliovirus 1, with Enterovirus A71 and in the data set with Poliovirus 3 was more than 10 µM each time.
